Inhibition in vivo, IC50 and ED50 data for 22 compounds are collected here from ChEMBL document CHEMBL1123064, “[1,4]Benzoxazine-2,3-diones as antiallergic agents” (J Med Chem, 1985).

The subject of assay [1] is Rattus norvegicus. The experiment in a line: Inhibition of antigen-induced […] at a dose of 25 mg/kg in passive cutaneous anaphylaxis in the male Sprague-Dawley rats. The assay is classed as functional. A digest of the protocol:
(§1)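 IgE antiserum was raised in male Sprague-Dawley rats with im ovalbumin/aluminum hydroxide plus ip B. pertussis. Naive rats were sensitized intradermally at dorsal sites (antiserum 1:20). After 48 h, groups of four received oral compound or vehicle (1% methylcellulose). 10 min later, iv challenge with 4 mg ovalbumin in 1% Evans blue; blued wheal areas measured at 30 min; Student's t test.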

The species named for assay [2] is Rattus norvegicus. Briefly: Concentration required to inhibit antigen-induced release of histamine (AIR) by 50% from passively sensitized rat mast cells. The assay is classed as functional, cell-based. To be noted: read-out: I50. A digest of the protocol:
(§2)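 Washed rat mast cells, passively sensitized in vitro with rat anti-ovalbumin serum, washed again, then challenged with ovalbumin; histamine release measured. Compounds dissolved in Me2SO (final 0.17%). I50 read from concentration-dependent inhibition; number of experiments in parentheses. DSCG positive control in every experiment.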

In assay [3] the test system is Rattus norvegicus. Briefly: Effective dose against passive cutaneous anaphylaxis in rat when administered perorally. Type of assay: functional. To be noted: po. A digest of the protocol:
as §1

Assay [4] relates to Rattus norvegicus. Briefly: Effective dose against passive cutaneous anaphylaxis when administered perorally. The assay is classed as functional. The following applies: po. The procedure, abridged: as §1
For assay [5], the species on record is Rattus norvegicus. Briefly: Concentration required to inhibit antigen-induced release of histamine (AIR) by 50% from passively sensitized rat mast cells at p<0.01. Type of assay: functional, cell-based. The following applies: Mast cell, read-out: I50. A digest of the protocol: as §2
The test system of assay [6] is Rattus norvegicus. The experiment in a line: Percent Inhibition of antigen-induced release of histamine at a dose of 50 mg/kg in passive cutaneous anaphylaxis in the male Sprague-Dawley rats. The assay is classed as functional. A digest of the protocol: as §1
In assay [7] the test system is Rattus norvegicus. The experiment in a line: Effective dose against passive anaphylaxis in rat when administered intraperitoneally. Type of assay: functional. The following applies: ip.
The subject of assay [8] is Rattus norvegicus. Briefly: Inhibition of antigen-induced release of histamine at a dose of 50 mg/kg in passive cutaneous anaphylaxis in the male Sprague-Dawley rats. Type of assay: functional. The procedure, abridged:
as §1

Assay [9] relates to Rattus norvegicus. Briefly: Effective dose against passive cutaneous anaphylaxis in rat when administered intraperitoneally. Type of assay: functional. To be noted: ip.

As a reminder, the inhibition in vivo is how much of the control response was suppressed. Lower therefore signals a response near the control. The compound `O=c1[nH]c2cc(Cl)ccc2oc1=O` gave an inhibition in vivo at 25 mg/kg with Rattus norvegicus [1] of 14%.
For the compound `COc1ccc2oc(=O)c(=O)[nH]c2c1`, the IC50 in the assay listed under Rattus norvegicus [2] was determined as 15 µM. In addition, 25 mg/kg produced 21% inhibition in vivo in the assay on Rattus norvegicus [1].
Usually ED50 stands for the midpoint of the dose-response relation. Lower therefore signals greater potency. Regarding `O=c1[nH]c2cc3[nH]c(=O)c(=O)oc3cc2oc1=O`, the IC50 in the assay filed under Rattus norvegicus [2] worked out at 3 µM. Also, in the assay on Rattus norvegicus [3], the ED50 was > 125 mg/kg. The same compound showed an inhibition in vivo at 25 mg/kg in the assay with Rattus norvegicus [1] of 13%.
With `O=c1[nH]c2cc(C(F)(F)F)ccc2oc1=O`, the IC50 in the assay listed under Rattus norvegicus [2] was 100 µM. For the same compound, testing at 25 mg/kg in the assay on Rattus norvegicus [1] gave an inhibition in vivo of 20%.
With `O=c1[nH]c2cc3oc(=O)c(=O)[nH]c3cc2oc1=O`, the IC50 in the assay listed under Rattus norvegicus [2] was 1.2 µM. In addition, the ED50 in the assay on Rattus norvegicus [3] is > 125 mg/kg. In the assay on Rattus norvegicus [1], the inhibition in vivo at 25 mg/kg is 0%.
In the case of `C=CCc1cc(OC)c2oc(=O)c(=O)[nH]c2c1`, the IC50 in the assay listed under Rattus norvegicus [2] was found to be 10 µM. The compound also showed an ED50 with Rattus norvegicus [4] of 7 mg/kg. In the assay on Rattus norvegicus [1], this compound showed an inhibition in vivo at 25 mg/kg of 77%.
Regarding `O=c1[nH]c2cc3ccccc3cc2oc1=O`, the IC50 in the assay filed under Rattus norvegicus [5] was 45 µM. This compound also yielded an inhibition in vivo at 25 mg/kg in the assay with Rattus norvegicus [1] of 11%. For the same compound, in the assay with Rattus norvegicus [6], the inhibition in vivo at 50 mg/kg turned out to be 45%.
For `O=c1[nH]c2cc3c(cc2oc1=O)CCCC3`, the IC50 in the assay listed under Rattus norvegicus [2] is 10 µM. Further, the ED50 with Rattus norvegicus [3] stood at 96 mg/kg. This compound returned an inhibition in vivo at 25 mg/kg with Rattus norvegicus [1] of 15%.
`COc1ccc2[nH]c(=O)c(=O)oc2c1`: the IC50 in the assay filed under Rattus norvegicus [2] amounted to 28 µM. The same compound showed an inhibition in vivo at 25 mg/kg with Rattus norvegicus [1] of 33%.
The matching figures for `COC(=O)c1cc(OC)c2oc(=O)c(=O)[nH]c2c1`: 3.4 µM and 35%.
Take `COc1cc2[nH]c(=O)c(=O)oc2cc1OC`: in the assay filed under Rattus norvegicus [2], the IC50 came to 30 µM. The 50% effect level in the assay on Rattus norvegicus [3] (ED50) was put at a dose of 20 mg/kg. In the assay with Rattus norvegicus [1], this compound yielded an inhibition in vivo at 25 mg/kg of 45%. Moreover, the inhibition in vivo at 50 mg/kg in the assay with Rattus norvegicus [6] was 100%.
With `CCOC(=O)C(=O)Nc1ccc2oc(=O)c(=O)[nH]c2c1`, the IC50 in the assay filed under Rattus norvegicus [2] amounted to 60 µM.
As for `Cc1ccc2[nH]c(=O)c(=O)oc2c1`, the IC50 in the assay listed under Rattus norvegicus [2] was 32 µM. Moreover, the inhibition in vivo at 50 mg/kg in the assay on Rattus norvegicus [6] worked out at 97%.
Consider `COc1cccc2[nH]c(=O)c(=O)oc12`, for which the IC50 in the assay filed under Rattus norvegicus [2] came out at 7 µM. Also, the ED50 in the assay on Rattus norvegicus [3] is 14 mg/kg. For the same compound, the inhibition in vivo at 25 mg/kg in the assay on Rattus norvegicus [1] came out at 88%. The compound also yielded an inhibition in vivo at 50 mg/kg with Rattus norvegicus [6] of 89%.
For the compound `CCOC(=O)c1ccc2oc(=O)c(=O)[nH]c2c1`, in the assay listed under Rattus norvegicus [2], the IC50 was found to be 10 µM. The compound also displayed an inhibition in vivo at 25 mg/kg with Rattus norvegicus [1] of 0%.
With `O=c1[nH]c2ccccc2oc1=O`, the IC50 in the assay listed under Rattus norvegicus [2] is 42 µM. Moreover, the inhibition in vivo at 50 mg/kg in the assay with Rattus norvegicus [6] is 70%.
Regarding `O=c1[nH]c2c(ccc3ccccc32)oc1=O`, in the assay filed under Rattus norvegicus [2], the IC50 is < 100 µM. At 50 mg/kg the inhibition in vivo in the assay with Rattus norvegicus [6] was 18%.
With `N#Cc1ccc2[nH]c(=O)c(=O)oc2c1`, in the assay listed under Rattus norvegicus [2], the IC50 worked out at 15 µM. The 50% effect level in the assay on Rattus norvegicus [7] (ED50) was put at a dose of 23 mg/kg. The inhibition in vivo at 50 mg/kg in the assay on Rattus norvegicus [8] was 14%.
Regarding `O=c1[nH]c2cc([N+](=O)[O-])ccc2oc1=O`, the IC50 in the assay filed under Rattus norvegicus [2] came out at 0.8 µM. In addition, the figures for the inhibition in vivo at 50 mg/kg in the assay with Rattus norvegicus [8] and in the assay on Rattus norvegicus [6] were 24% and 91%, respectively.
Regarding `O=C(O)c1ccc2[nH]c(=O)c(=O)oc2c1`, the IC50 in the assay listed under Rattus norvegicus [2] amounted to 16 µM. In the assay on Rattus norvegicus [1], this compound yielded an inhibition in vivo at 25 mg/kg of 7%. Also, the inhibition in vivo at 50 mg/kg in the assay with Rattus norvegicus [6] stood at 83%.
Turning to `O=c1[nH]c2ccc(O)cc2oc1=O`, the IC50 in the assay filed under Rattus norvegicus [2] stood at 170 µM.
Consider `O=C([O-])c1cc(=O)c2c(OCC(O)COc3cccc4oc(C(=O)[O-])cc(=O)c34)cccc2o1.[Na+].[Na+]` [CROMOLYN SODIUM], for which the IC50 in the assay filed under Rattus norvegicus [2] turned out to be 4.5 µM. In addition, the ED50 in the assay on Rattus norvegicus [9] turned out to be 6 mg/kg.
